Calls of active or inactive are those of the source. The rule behind the calls is not given here.
Assays:
[1] = target: T1, C-X-C chemokine receptor type 2 (Homo sapiens, UniProt P25025); assay: Antagonist activity at CXCR2 in human PMNs assessed as inhibition of CXCL1-induced intracellular Ca2+ release by fluorescence based calcium flux assay; format: functional, cell-based
T1 sequence (P25025 whole entry): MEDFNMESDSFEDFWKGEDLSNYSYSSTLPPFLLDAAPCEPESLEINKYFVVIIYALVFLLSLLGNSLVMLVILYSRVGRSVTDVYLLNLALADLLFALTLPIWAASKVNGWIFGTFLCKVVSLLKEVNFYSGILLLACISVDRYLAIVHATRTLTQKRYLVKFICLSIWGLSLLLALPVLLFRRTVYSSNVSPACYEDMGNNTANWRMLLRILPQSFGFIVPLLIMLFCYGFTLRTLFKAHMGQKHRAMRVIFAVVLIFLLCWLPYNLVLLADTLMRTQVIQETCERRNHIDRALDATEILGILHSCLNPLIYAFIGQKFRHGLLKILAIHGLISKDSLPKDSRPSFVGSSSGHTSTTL

[2] = target: T1, C-X-C chemokine receptor type 2; assay: Antagonist activity at human CXCR2 expressed in HEK293 cells assessed as inhibition of […]-induced [35S]GTPgammaS binding after 60 mins; format: functional, cell-based
In short: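 HEK293 cells stably expressing human CXCR2 were pretreated with compound, then lysed (5 mM Tris-HCl pH 7.5, EDTA, EGTA) and membranes spun at 30000g. […] Nonspecific binding was taken with 10 μM GTPγS. IC50 came from nonlinear regression.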

[3] = target: T2, C-X-C chemokine receptor type 2 (Homo sapiens) (UniProt P25025); assay: Displacement of [125I]CXCL8 from human CXCR2 expressed in HEK293 cell membranes up to 10 uM by liquid scintillation counting method
T2 sequence (whole entry): T1 sequence (P25025 whole entry)
In short: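 After 1 h at room temperature, membranes were filtered and counted by scintillation. Results were expressed as % of control specific binding.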

[4] = target: T2, C-X-C chemokine receptor type 2 (Homo sapiens); assay: Effect on cell surface expression of human CXCR2 expressed in HEK293 cell […] at 10 uM incubated for 60 mins by FACS method; format: cell-based
In short: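 Stably CXCR2-expressing HEK293 cells were pretreated with 10 μM compound or 1% DMSO for 60 min. They were stained with PE-conjugated anti-human CXCR2 mAb (1:100) at 4 °C for 60 min, fixed in 2% formaldehyde and analysed by flow cytometry. Non-expressing HEK293 cells served as the negative control.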

[5] = target: T2, C-X-C chemokine receptor type 2 (Homo sapiens); assay: Antagonist activity at human CXCR2 expressed in HEK293 cells assessed as reduction in CXCL8-induced ERK1/2 phosphorylation at 10 uM after 30 mins by Western blotting method; format: cell-based
In short: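 Cells were lysed at 0, 5, 15 and 30 min. About 50 μg of protein was run on 10% SDS-PAGE, blotted, and probed for phospho-ERK1/2 and total ERK1/2 with an HRP secondary.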

[6] = target: T3, Interleukin-8 receptors, CXCR1/CXCR2 (Homo sapiens, UniProt P25025+P25024); assay: Antagonist activity at CXCR1/CXCR2 in human PMNs assessed as inhibition of CXCL8-induced intracellular Ca2+ release by fluorescence based calcium flux assay; format: functional, cell-based
T3 sequence (P25025 whole entry): T1 sequence (P25025 whole entry)
T3 sequence (P25024 whole entry): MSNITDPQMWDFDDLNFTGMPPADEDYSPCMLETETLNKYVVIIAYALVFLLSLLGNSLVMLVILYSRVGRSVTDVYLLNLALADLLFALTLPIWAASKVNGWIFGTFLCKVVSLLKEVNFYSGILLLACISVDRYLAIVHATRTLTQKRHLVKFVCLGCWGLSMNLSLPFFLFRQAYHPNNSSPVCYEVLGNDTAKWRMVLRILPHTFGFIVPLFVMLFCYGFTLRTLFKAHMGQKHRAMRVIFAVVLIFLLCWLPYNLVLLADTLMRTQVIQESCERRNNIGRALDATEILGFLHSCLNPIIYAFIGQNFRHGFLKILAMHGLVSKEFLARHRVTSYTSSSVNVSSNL

[7] = target: T4, C5a anaphylatoxin chemotactic receptor 1 (Homo sapiens, UniProt P21730); assay: Antagonist activity at C5a receptor in human PMNs assessed as inhibition of C5a-induced intracellular Ca2+ release by fluorescence based calcium flux assay; format: functional, cell-based
T4 sequence (P21730 whole entry): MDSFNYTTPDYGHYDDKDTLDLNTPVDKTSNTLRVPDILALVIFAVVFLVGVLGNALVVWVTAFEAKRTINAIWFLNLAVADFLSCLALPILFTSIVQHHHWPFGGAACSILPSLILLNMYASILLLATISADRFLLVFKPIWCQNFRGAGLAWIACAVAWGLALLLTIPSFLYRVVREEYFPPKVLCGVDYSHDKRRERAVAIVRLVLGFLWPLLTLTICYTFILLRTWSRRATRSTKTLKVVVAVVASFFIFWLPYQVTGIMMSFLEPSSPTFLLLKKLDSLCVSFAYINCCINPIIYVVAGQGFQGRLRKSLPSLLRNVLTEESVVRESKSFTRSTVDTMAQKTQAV

[8] = target: Platelet-activating factor receptor (Homo sapiens, UniProt P25105); assay: Antagonist activity at platelet-activating factor receptor in human PMNs assessed as inhibition of PAF-induced intracellular Ca2+ release by fluorescence based calcium flux assay; format: functional, cell-based
Chain of Platelet-activating factor receptor (P25105 whole entry): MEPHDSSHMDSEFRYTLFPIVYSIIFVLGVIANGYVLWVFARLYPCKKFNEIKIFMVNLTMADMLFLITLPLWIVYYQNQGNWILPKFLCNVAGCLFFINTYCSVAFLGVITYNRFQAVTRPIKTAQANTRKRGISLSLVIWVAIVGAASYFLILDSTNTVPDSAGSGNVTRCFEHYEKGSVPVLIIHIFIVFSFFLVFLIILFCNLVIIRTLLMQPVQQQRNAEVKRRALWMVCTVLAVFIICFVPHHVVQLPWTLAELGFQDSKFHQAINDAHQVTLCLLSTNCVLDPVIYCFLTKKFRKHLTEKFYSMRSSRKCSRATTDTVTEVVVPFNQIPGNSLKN

fMet-Leu-Phe receptor = target: T5, fMet-Leu-Phe receptor (Homo sapiens, UniProt P21462); assay: Antagonist activity at fMLF receptor in human PMNs assessed as inhibition of fMLF-induced intracellular Ca2+ release by fluorescence based calcium flux assay; format: functional, cell-based
T5 sequence (P21462 whole entry): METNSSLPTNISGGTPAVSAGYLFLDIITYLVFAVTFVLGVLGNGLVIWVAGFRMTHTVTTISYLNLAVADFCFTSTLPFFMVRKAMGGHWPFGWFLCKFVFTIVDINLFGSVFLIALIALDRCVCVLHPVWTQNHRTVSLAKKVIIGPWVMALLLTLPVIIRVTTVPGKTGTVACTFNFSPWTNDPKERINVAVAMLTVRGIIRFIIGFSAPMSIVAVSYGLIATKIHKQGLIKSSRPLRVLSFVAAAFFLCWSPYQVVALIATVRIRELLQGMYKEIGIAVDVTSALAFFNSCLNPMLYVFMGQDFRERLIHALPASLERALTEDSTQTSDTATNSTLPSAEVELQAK

[9] = target: T6, C-X-C chemokine receptor type 1 (Homo sapiens, UniProt P25024); assay: Antagonist activity at human CXCR1 expressed in HEK293 cells assessed as inhibition of CXCL8-induced intracellular Ca2+ release by fluorescence based calcium flux assay; format: functional, cell-based
T6 sequence (P25024 whole entry): T3 sequence (P25024 whole entry)
In short: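 HEK293 cells were stably transfected with human CXCR1, with a pooled polyclonal line selected in 800 μg/mL G418. […] Fluorescence was read at ex 485/em 525, and max–min was taken as % of control.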

[10] = target: T1, C-X-C chemokine receptor type 2; assay: Antagonist activity at human CXCR2 expressed in HEK293 cells assessed as inhibition of CXCL8-induced intracellular Ca2+ release by fluorescence based calcium flux assay; format: functional, cell-based
[11] = target: Interleukin-8 receptors, CXCR1/CXCR2 (Homo sapiens) (UniProt P25025+P25024); assay: Antagonist activity at CXCR1/CXCR2 in human PMNs assessed as inhibition of CXCL8-induced intracellular Ca2+ release at 1 uM by fluorescence based calcium flux assay; format: functional, cell-based
In short: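 Dye-loaded hPMNs were preincubated with compound or 1% DMSO at 37 °C for 30 min, then resuspended in HBSS+ with compound re-added. […] Fluorescence (ex 485/em 525) was read every 5 s for 240–500 s at room temperature, and the max–min response was expressed as % of the DMSO control.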

Mus musculus = assay: Antiinflammatory activity in CD1 Swiss mouse air pouch model of inflammation assessed as reduction in total cell count in inflammatory infiltrate at 0.2 mg/kg, iv dosed 3 hrs before carrageenan challenge and measured 4 hrs post carrageenan challenge by trypan blue staining based hemocytometry; format: functional, organism-based; parameters: dose 0.2 mg/kg
In short: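 Male CD1 Swiss mice aged 10–15 weeks received a 2 mL subcutaneous dorsal air injection, reinflated with 1.5 mL the next day. Compound in 20:20:80 PEG400:DMF:saline, or vehicle, was given iv by tail vein (n=5 per group). After 3 h, 1 mL of 2% carrageenan in PBS, or PBS, was injected into the pouch. After 4 h, pouch fluid plus a 2 mL PBS wash was collected, and trypan blue-stained cells were counted by hemocytometer. Statistics used Student's t-test.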

Row | SMILES | IC50 [1] | further results
1 | O=C(c1ccc(SCc2ccccc2B(O)O)nc1)N(CC1CCCCN1)c1ccc(F)cc1 (stereo unspecified) | > 5 µM | –
2 | O=C(Nc1ccc(F)cc1)c1ccc(SCc2ccc(-n3cncn3)cc2)nc1 | > 10 µM | –
3 | O=C(Nc1ccc(F)cc1)c1ccc(SCc2ccc([N+](=O)[O-])o2)nc1 | > 5 µM | –
4 | O=C(O)c1ccc(CSc2ccc(C(=O)Nc3ccc(F)cc3)cn2)cc1 | > 10 µM | –
5 | Cc1noc(-c2ccccc2)c1CSc1ccc(C(=O)Nc2ccc(F)cc2)cn1 | > 10 µM | –
6 | O=C(Nc1ccc(F)cc1)c1ccc(SCc2ccc(-n3cccn3)cc2)nc1 | > 10 µM | –
7 | O=C(Nc1ccc(F)cc1)c1ccc(SC[N+](=O)[O-])nc1 | > 10 µM | –
8 | O=C(Nc1ccc(F)cc1)c1ccc(SCc2ccc(OC(F)(F)F)cc2)nc1 | > 10 µM | –
9 | Cc1onc(-c2ccccc2)c1CSc1ccc(C(=O)Nc2ccc(F)cc2)cn1 | > 5 µM | –
10 | O=C(Nc1ccc(F)cc1)c1ccc(SCc2ccccc2B(O)O)nc1 | – | IC50 [2]: 0.06 µM; inhibition [3]: inactive; Activity [4]: inactive; inhibition [5]: Active; IC50 [6]: 0.036 µM; IC50 [7]: > 5 µM; IC50 [8]: > 5 µM; IC50 (fMet-Leu-Phe receptor): > 5 µM; IC50 [9]: 0.88 µM; IC50 [10]: 0.21 µM; inhibition [11]: Active; inhibition (Mus musculus): Active
11 | COC(=O)c1ccc(CSc2ccc(C(=O)Nc3ccc(F)cc3)cn2)cc1 | > 10 µM | –
12 | O=C(Nc1ccc(-c2nn[nH]n2)cc1)c1ccc(SCc2ccccc2B(O)O)nc1 | > 10 µM | –
13 | Cc1nc(-c2ccc(CSc3ccc(C(=O)Nc4ccc(F)cc4)cn3)cc2)cs1 | > 10 µM | –
14 | Cc1cc(CSc2ccc(C(=O)Nc3ccc(F)cc3)cn2)no1 | > 5 µM | –
15 | O=C(Nc1ccc(F)cc1)c1ccc(SCc2ccc(-n3cccc3)cc2)nc1 | > 10 µM | –
16 | Cc1nc(-c2cccc(CSc3ccc(C(=O)Nc4ccc(F)cc4)cn3)c2)cs1 | > 5 µM | –
17 | O=C(Nc1ccc(F)cc1)c1ccc(SCC2CCOCC2)nc1 | > 5 µM | –
18 | Cc1nc(-c2cccc(CSc3ccc(C(=O)Nc4ccc(F)cc4)cn3)c2)no1 | > 10 µM | –
19 | COC(=O)c1cccc(CSc2ccc(C(=O)Nc3ccc(F)cc3)cn2)c1 | > 5 µM | –
20 | CCOP(=O)(CSc1ccc(C(=O)Nc2ccc(F)cc2)cn1)OCC | > 10 µM | –

Row | SMILES | IC50 [1] | further results
21 | Cc1cccc(CSc2ccc(C(=O)Nc3ccc(F)cc3)cn2)c1F | > 10 µM | –
22 | O=C(Nc1ccc(F)cc1)c1ccc(SC2CCOC2=O)nc1 (stereo unspecified) | > 5 µM | –
23 | O=C(Nc1ccc(F)cc1)c1ccc(SCc2ccncc2)nc1 | > 5 µM | –
24 | O=C(Nc1ccc(F)cc1)c1ccc(SCc2cccc(OC(F)(F)F)c2)nc1 | > 10 µM | –
25 | Cc1nc(-c2ccc(C(F)(F)F)cc2)sc1CSc1ccc(C(=O)Nc2ccc(F)cc2)cn1 | > 10 µM | –
26 | O=C(Nc1ccc(F)cc1)c1ccc(SCc2ccccc2-c2cccs2)nc1 | > 5 µM | –
27 | Cc1nc(-c2ccccc2)sc1CSc1ccc(C(=O)Nc2ccc(F)cc2)cn1 | > 5 µM | –
28 | O=C(Nc1ccc(F)cc1)c1ccc(SCc2ccccc2O)nc1 | 0.277 µM | –
29 | O=C(Nc1ccc(F)cc1)c1ccc(SCc2cccc(-n3cccc3)c2)nc1 | > 10 µM | –
30 | O=C(Nc1ccc(F)cc1)c1ccc(SCC2CCCCO2)nc1 (stereo unspecified) | > 5 µM | –
31 | O=C(O)CSc1ccc(C(=O)Nc2ccc(F)cc2)cn1 | > 5 µM | –
32 | Cc1n[nH]c(C)c1CCSc1ccc(C(=O)Nc2ccc(F)cc2)cn1 | > 5 µM | –
33 | O=C(O)c1ccc(NC(=O)c2ccc(SCc3ccccc3B(O)O)nc2)cc1 | > 10 µM | –
34 | O=C(Nc1ccc(F)cc1)c1ccc(SCc2ccc([N+](=O)[O-])cc2)nc1 | > 5 µM | –
35 | O=C(Nc1ccc(F)cc1)c1ccc(SCS(=O)(=O)c2ccccc2)nc1 | > 5 µM | –
36 | O=C(Nc1ccc(F)cc1)c1ccc(SCc2ccc(C(F)(F)F)o2)nc1 | > 5 µM | –
37 | Cc1nn(-c2ccccc2)nc1CSc1ccc(C(=O)Nc2ccc(F)cc2)cn1 | > 5 µM | –
38 | O=C(Nc1ccc(F)cc1)c1ccc(SCC2CCN(C(=O)OCc3ccccc3)CC2)nc1 | > 10 µM | –
39 | Cc1nc(-c2ccc(CSc3ccc(C(=O)Nc4ccc(F)cc4)cn3)cc2)no1 | > 5 µM | –
40 | O=C(Nc1ccc(F)cc1)c1ccc(Sc2ccccc2)nc1 | > 10 µM | –

— ChEMBL document CHEMBL3352272, “Discovery of 2-[5-(4-Fluorophenylcarbamoyl)pyridin-2-ylsulfanylmethyl]phenylboronic Acid (SX-517): Noncompetitive Boronic Acid Antagonist of CXCR1 and CXCR2” (J Med Chem, 2014)
